Results reported in ChEMBL document CHEMBL5329154, “Novel 1,2,4-oxadiazole compounds as PPAR-α ligand agonists: a new strategy for the design of antitumour compounds” (RSC Med Chem, 2023).

What was measured:
[1] = Cytotoxicity against human RPTEC assessed as reduction in cell viability incubated for 72 hrs under normoxic condition by SRB assay; format: toxicity, cell-based; details: RPTEC cells
Outline: (§1)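 Cells in DMEM with 2 mM L-glutamine, 10% FBS, penicillin and streptomycin at 37 °C, 5% CO2. Tumour cells (A498, DU-145) kept at hypoxia (1% O2); non-tumour cells (RPTEC, WPMY-1) at normoxia (20–21% O2). Seeded 2 × 10^4 cells/well, grown 12 h, then dosed 72 h at 0.20–100 μM (ten twofold steps, 0.5% DMSO). Fixed in cold 10% TCA, stained with 0.4% SRB, dye solubilised in 10 mM Tris, OD read at 540 nm. CC50 from non-linear regression.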

[2] = system: DU-145; experiment: Cytotoxicity against human DU-145 cells assessed as reduction in cell viability incubated for 72 hrs under hypoxic condition by SRB assay; format: functional; outline: as §1
[3] = system: A498; experiment: Cytotoxicity against human A498 cells assessed as reduction in cell viability incubated for 72 hrs under hypoxic condition by SRB assay; format: functional; outline: as §1
[4] = Cytotoxicity against human WPMY-1 cells assessed as reduction in cell viability incubated for 72 hrs under normoxic condition by SRB assay; format: toxicity, cell-based; outline: as §1
[5] = biological target: T1, Peroxisome proliferator-activated receptor alpha (Homo sapiens, UniProt Q07869); experiment: Agonist activity at GAL4-tagged PPARalpha in human DU-145 cells assessed as transcriptional activation incubated for 72 hrs under hypoxic condition by luciferase assay; format: cell-based
T1 sequence (Q07869 whole entry): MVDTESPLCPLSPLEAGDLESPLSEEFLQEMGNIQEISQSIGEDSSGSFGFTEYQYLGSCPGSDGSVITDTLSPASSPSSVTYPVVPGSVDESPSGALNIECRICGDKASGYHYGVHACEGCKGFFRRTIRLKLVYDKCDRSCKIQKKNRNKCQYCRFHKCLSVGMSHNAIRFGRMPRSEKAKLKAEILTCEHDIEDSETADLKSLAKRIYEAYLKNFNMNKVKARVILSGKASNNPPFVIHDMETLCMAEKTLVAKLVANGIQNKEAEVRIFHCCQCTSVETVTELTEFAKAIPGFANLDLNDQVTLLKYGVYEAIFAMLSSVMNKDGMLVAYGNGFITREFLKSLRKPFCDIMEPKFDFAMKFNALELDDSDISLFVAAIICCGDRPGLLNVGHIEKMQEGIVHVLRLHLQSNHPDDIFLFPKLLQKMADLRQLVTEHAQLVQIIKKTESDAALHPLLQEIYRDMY

[6] = biological target: T1, Peroxisome proliferator-activated receptor alpha; experiment: Agonist activity at GAL4-tagged PPARalpha in human WPMY-1 cells assessed as transcriptional activation incubated for 72 hrs under normoxic condition by luciferase assay; format: cell-based
[7] = biological target: T1, Peroxisome proliferator-activated receptor alpha; experiment: Agonist activity at GAL4-tagged PPARalpha in human A498 cells assessed as transcriptional activation incubated for 72 hrs under hypoxic condition by luciferase assay; format: cell-based
[8] = biological target: T1, Peroxisome proliferator-activated receptor alpha; experiment: Agonist activity at GAL4-tagged PPARalpha in human RPTEC assessed as transcriptional activation incubated for 72 hrs under normoxic condition by luciferase assay; format: cell-based

| Structure (SMILES) | CC50 at 72 h [1] | CC50 [2] | CC50 [3] | CC50 at 72 h [4] | EC50 [5] | EC50 [6] | EC50 [7] | EC50 [8] |
| --- | --- | --- | --- | --- | --- | --- | --- | --- |
| c1cncc(-c2noc(-c3nnon3)n2)c1 | 61.2 µM | 2.63 µM | 2.64 µM | 70.1 µM | – | – | – | – |
| Cn1ccc(-c2nc(-c3cccnc3)no2)c1 | 87.2 µM | 3.46 µM | 2.01 µM | 91.8 µM | – | – | – | – |
| Cc1cccc(Nc2cc(Cl)nc(CSC(=O)O)n2)c1C | 54.1 µM | 3.21 µM | 2.94 µM | 62.9 µM | – | – | – | – |
| c1cncc(-c2noc(C3CCCC3)n2)c1 | 84.4 µM | 2.81 µM | 1.79 µM | 96.4 µM | – | – | – | – |
| c1cncc(-c2noc(-c3ncsn3)n2)c1 | 45.5 µM | 2.79 µM | 2.2 µM | 53.7 µM | – | – | – | – |
| CCCCCc1nc(-c2cccnc2)no1 | 81.7 µM | 1.93 µM | 1.66 µM | 92.7 µM | – | – | – | – |
| c1cncc(-c2noc(-c3ccoc3)n2)c1 | 54.8 µM | 1.83 µM | 1.52 µM | 62.5 µM | – | – | – | – |
| C1=C(c2nc(-c3cccnc3)no2)CCC1 | 68.4 µM | 1.68 µM | 1.39 µM | 81.3 µM | – | – | – | – |
| Cn1cnc(-c2nc(-c3cccnc3)no2)n1 | 90.9 µM | 6.82 µM | 4.83 µM | 94.9 µM | – | – | – | – |
| c1cncc(-c2noc(-c3ncon3)n2)c1 | 67.5 µM | 3.43 µM | 3.76 µM | 77.7 µM | – | – | – | – |
| Cn1nnc(-c2nc(-c3cccnc3)no2)n1 | 89 µM | 5.14 µM | 3.42 µM | 93.4 µM | – | – | – | – |
| c1cncc(-c2noc(-c3nnsn3)n2)c1 | 38.7 µM | 1.45 µM | 1.21 µM | 46.7 µM | – | – | – | – |
| C1=CC(c2nc(-c3cccnc3)no2)CC1 (stereo unspecified) | 74.8 µM | 1.81 µM | 1.53 µM | 88 µM | 1.5 µM | 0.73 µM | 0.47 µM | 0.21 µM |
| c1cncc(-c2noc(-c3ccsc3)n2)c1 | 63.3 µM | 1.57 µM | 1.32 µM | 71.1 µM | – | – | – | – |
| c1cncc(-c2noc(-c3nc[nH]n3)n2)c1 | 93.6 µM | 5.73 µM | 3.91 µM | 98.1 µM | – | – | – | – |
| c1cncc(-c2noc(-c3nn[nH]n3)n2)c1 | 95.2 µM | 7.49 µM | 5.28 µM | 99.2 µM | – | – | – | – |
| C1=CC(c2nc(-c3cccnc3)no2)=CC1 | 66.7 µM | 1.63 µM | 1.37 µM | 78.6 µM | – | – | – | – |
| c1cncc(-c2noc(-c3cc[nH]c3)n2)c1 | 92 µM | 3.97 µM | 2.52 µM | 96.9 µM | – | – | – | – |
